According to ChEMBL document CHEMBL4138126, “Synthesis, antiproliferative, anti-tubulin activity, and docking study of new 1,2,4-triazoles as potential combretastatin analogues” (Eur J Med Chem, 2017):

Tests used:
CCRF-CEM = assay: Growth inhibition of human CCRF-CEM cells assessed as cell growth at 10 uM after 48 hrs by sulforhodamine B assay; format: functional; conditions: read-out: Activity
In short: (§1)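 NCI 60-cell-line panel screen (nine cancer types). Compounds added at single concentration 10^-5 M, cultures incubated 48 h; growth inhibition percentages reported.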

UO-31 = assay: Growth inhibition of human UO31 cells assessed as cell growth at 10 uM after 48 hrs by sulforhodamine B assay; format: functional; conditions: UO-31, 48 h, read-out: Activity
In short: (§2)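 NCI 60-cell-line panel from nine tumour types (leukaemia, lung, colon, CNS, melanoma, ovarian, renal, prostate, breast). Each compound was added at one single concentration, and cultures were incubated for 48 h. Results are reported as percent growth inhibition.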

SW-620 = assay: Growth inhibition of human SW620 cells assessed as cell growth at 10 uM after 48 hrs by sulforhodamine B assay; format: functional; conditions: SW-620, 48 h, read-out: Activity; in short: as §2
OVCAR-3 = assay: Growth inhibition of human OVCAR3 cells assessed as cell growth at 10 uM after 48 hrs by sulforhodamine B assay; format: functional; conditions: OVCAR-3, 48 h, read-out: Activity; in short: as §1
A498 = assay: Growth inhibition of human A498 cells assessed as cell growth at 10 uM after 48 hrs by sulforhodamine B assay; format: functional; conditions: A498, 48 h, read-out: Activity; in short: as §1
MCF7 = assay: Growth inhibition of human MCF7 cells assessed as cell growth at 10 uM after 48 hrs by sulforhodamine B assay; format: functional; conditions: MCF7, 48 h, read-out: Activity; in short: as §1
T47D = assay: Growth inhibition of human T47D cells assessed as cell growth at 10 uM after 48 hrs by sulforhodamine B assay; format: functional; conditions: read-out: Activity; in short: as §2
NCI-H460 = assay: Growth inhibition of human NCI-H460 cells assessed as cell growth at 10 uM after 48 hrs by sulforhodamine B assay; format: functional; conditions: NCI-H460, 48 h, read-out: Activity; in short: as §1
TK-10 = assay: Growth inhibition of human TK10 cells assessed as cell growth at 10 uM after 48 hrs by sulforhodamine B assay; format: functional; conditions: TK-10, 48 h, read-out: Activity; in short: as §2
LOX IMVI = assay: Growth inhibition of human LOXIMVI cells assessed as cell growth at 10 uM after 48 hrs by sulforhodamine B assay; format: functional; conditions: read-out: Activity; in short: as §1
SNB-19 = assay: Growth inhibition of human SNB19 cells assessed as cell growth at 10 uM after 48 hrs by sulforhodamine B assay; format: functional; conditions: SNB-19, 48 h, read-out: Activity; in short: as §2
SF-539 = assay: Growth inhibition of human SF539 cells assessed as cell growth at 10 uM after 48 hrs by sulforhodamine B assay; format: functional; conditions: SF-539, 48 h, read-out: Activity; in short: as §1
A549 = assay: Growth inhibition of human A549/ATCC cells assessed as cell growth at 10 uM after 48 hrs by sulforhodamine B assay; format: functional; conditions: A549, 48 h, read-out: Activity; in short: as §1
RPMI-8226 = assay: Growth inhibition of human RPMI8226 cells assessed as cell growth at 10 uM after 48 hrs by sulforhodamine B assay; format: functional; conditions: RPMI-8226, 48 h, read-out: Activity; in short: as §1
NCI-H322M = assay: Growth inhibition of human NCI-H322M cells assessed as cell growth at 10 uM after 48 hrs by sulforhodamine B assay; format: functional; conditions: read-out: Activity; in short: as §1
OVCAR-4 = assay: Growth inhibition of human OVCAR4 cells assessed as cell growth at 10 uM after 48 hrs by sulforhodamine B assay; format: functional; conditions: OVCAR-4, 48 h, read-out: Activity; in short: as §1
HCT-116 = assay: Growth inhibition of human HCT116 cells assessed as cell growth at 10 uM after 48 hrs by sulforhodamine B assay; format: functional; conditions: HCT-116, 48 h, read-out: Activity; in short: as §1
RXF 393 = assay: Growth inhibition of human RXF393 cells assessed as cell growth at 10 uM after 48 hrs by sulforhodamine B assay; format: functional; conditions: RXF 393, 48 h, read-out: Activity; in short: as §1
Malme-3M = assay: Growth inhibition of human MALME-3M cells assessed as cell growth at 10 uM after 48 hrs by sulforhodamine B assay; format: functional; conditions: read-out: Activity; in short: as §1
DU-145 = assay: Growth inhibition of human DU145 cells assessed as cell growth at 10 uM after 48 hrs by sulforhodamine B assay; format: functional; conditions: DU-145, 48 h, read-out: Activity; in short: as §1
NCI-H23 = assay: Growth inhibition of human NCI-H23 cells assessed as cell growth at 10 uM after 48 hrs by sulforhodamine B assay; format: functional; conditions: NCI-H23, 48 h, read-out: Activity; in short: as §1
SK-MEL-2 = assay: Growth inhibition of human SK-MEL-2 cells assessed as cell growth at 10 uM after 48 hrs by sulforhodamine B assay; format: functional; conditions: SK-MEL-2, 48 h, read-out: Activity; in short: as §1
SNB-75 = assay: Growth inhibition of human SNB75 cells assessed as cell growth at 10 uM after 48 hrs by sulforhodamine B assay; format: functional; conditions: SNB-75, 48 h, read-out: Activity; in short: as §2
PC-3 = assay: Growth inhibition of human PC3 cells assessed as cell growth at 10 uM after 48 hrs by sulforhodamine B assay; format: functional; conditions: PC-3, 48 h, read-out: Activity; in short: as §1
NCI/ADR-RES = assay: Growth inhibition of human NCI-ADR-RES cells assessed as cell growth at 10 uM after 48 hrs by sulforhodamine B assay; format: functional; conditions: read-out: Activity; in short: as §1
M14 = assay: Growth inhibition of human M14 cells assessed as cell growth at 10 uM after 48 hrs by sulforhodamine B assay; format: functional; conditions: M14, 48 h, read-out: Activity; in short: as §1
SF-268 = assay: Growth inhibition of human SF268 cells assessed as cell growth at 10 uM after 48 hrs by sulforhodamine B assay; format: functional; conditions: SF-268, 48 h, read-out: Activity; in short: as §1
HOP-92 = assay: Growth inhibition of human HOP92 cells assessed as cell growth at 10 uM after 48 hrs by sulforhodamine B assay; format: functional; conditions: HOP-92, 48 h, read-out: Activity; in short: as §1
BT-549 = assay: Growth inhibition of human BT549 cells assessed as cell growth at 10 uM after 48 hrs by sulforhodamine B assay; format: functional; conditions: BT-549, 48 h, read-out: Activity; in short: as §1
ACHN = assay: Growth inhibition of human ACHN cells assessed as cell growth at 10 uM after 48 hrs by sulforhodamine B assay; format: functional; conditions: read-out: Activity; in short: as §1
HepG2 = assay: Cytotoxicity in human HepG2 cells assessed as reduction in cell viability incubated for 48 hrs by MTT assay; format: functional, cell-based; conditions: HepG2, 48 h
In short: (§3)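 HepG2 and HL60 (ATCC) grown in DMEM with 10% FBS, 2 mM L-glutamine, penicillin/streptomycin, amphotericin B at 37 °C, 5% CO2. Samples dissolved in DMSO, diluted thousandfold in assay. Cells seeded in serum-free medium, treated with serial concentrations 48 h; MTT 4 h, formazan dissolved in acidified isopropanol, A570. Triplicates averaged; viability relative to untreated/vehicle control.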

HL-60 = assay: Cytotoxicity in human HL60 cells assessed as reduction in cell viability incubated for 48 hrs by MTT assay; format: functional, cell-based; conditions: HL-60, 48 h; in short: as §3
HT-29 = assay: Growth inhibition of human HT-29 cells assessed as cell growth at 10 uM after 48 hrs by sulforhodamine B assay; format: functional; conditions: HT-29, 48 h, read-out: Activity; in short: as §1

SMILES	growth at 10 µM (CCRF-CEM) [%]	growth at 10 µM (UO-31) [%]	growth at 10 µM (SW-620) [%]	growth at 10 µM (OVCAR-3) [%]	growth at 10 µM (A498) [%]	growth at 10 µM (MCF7) [%]	growth at 10 µM (T47D) [%]	growth at 10 µM (NCI-H460) [%]	growth at 10 µM (TK-10) [%]	growth at 10 µM (LOX IMVI) [%]	growth at 10 µM (SNB-19) [%]	growth at 10 µM (SF-539) [%]	growth at 10 µM (A549) [%]	growth at 10 µM (RPMI-8226) [%]	growth at 10 µM (NCI-H322M) [%]	growth at 10 µM (OVCAR-4) [%]	growth at 10 µM (HCT-116) [%]	growth at 10 µM (RXF 393) [%]	growth at 10 µM (Malme-3M) [%]	growth at 10 µM (DU-145) [%]	other results
CCOc1ccc(-n2nc(C(=O)NCc3ccccc3OC)nc2-c2cc(OC)c(OC)c(OC)c2)cc1	39.7	-2.66	58	49.4	30	22.1	17	30.5	46.5	36.3	45.2	49.2	34.5	26.9	52.4	23.4	25.3	43.5	87.5	65.2	growth at 10 µM (NCI-H23): 60.8%; growth at 10 µM (SK-MEL-2): 41.5%; growth at 10 µM (SNB-75): 30%; growth at 10 µM (PC-3): 24.6%; growth at 10 µM (NCI/ADR-RES): 27.8%; growth at 10 µM (M14): 42.1%; growth at 10 µM (SF-268): 54.1%; growth at 10 µM (HOP-92): 29%; growth at 10 µM (BT-549): 33.9%; growth at 10 µM (ACHN): 19.6%; IC50 (HepG2): 620 nM; IC50 (HL-60): 600 nM; growth at 10 µM (HT-29): 40.6%
CCOc1ccc(-n2nc(C(=O)NCc3cccc(OC)c3)nc2-c2cc(OC)c(OC)c(OC)c2)cc1	94.2	44.3	108	93.5	98.1	84.1	69.8	102	87.8	88.9	90.1	88.9	73.2	84.3	81.6	98.9	96	92.5	97.7	107	growth at 10 µM (NCI-H23): 94.3%; growth at 10 µM (SK-MEL-2): 90%; growth at 10 µM (SNB-75): 53.2%; growth at 10 µM (PC-3): 78.4%; growth at 10 µM (NCI/ADR-RES): 82.5%; growth at 10 µM (M14): 92.9%; growth at 10 µM (SF-268): 91.5%; growth at 10 µM (HOP-92): 95.6%; growth at 10 µM (BT-549): 92.6%; growth at 10 µM (ACHN): 97.5%; IC50 (HepG2): 1900 nM; IC50 (HL-60): 98800 nM; growth at 10 µM (HT-29): 73.5%
CCOc1ccc(-n2nc(C(=O)Nc3cc(F)cc(F)c3)nc2-c2cc(OC)c(OC)c(OC)c2)cc1	84.1	53.5	99.3	93.6	56	79	55.9	94.7	96.9	86.6	73.3	82.4	73.8	69.4	85.3	84.8	95.2	88.2	97.5	98.2	growth at 10 µM (NCI-H23): 84%; growth at 10 µM (SK-MEL-2): 92.9%; growth at 10 µM (SNB-75): 58%; growth at 10 µM (PC-3): 69.9%; growth at 10 µM (NCI/ADR-RES): 81.7%; growth at 10 µM (M14): 98%; growth at 10 µM (SF-268): 88.9%; growth at 10 µM (HOP-92): 67.8%; growth at 10 µM (BT-549): 101%; growth at 10 µM (ACHN): 82.7%; IC50 (HepG2): 36500 nM; IC50 (HL-60): > 100000 nM; growth at 10 µM (HT-29): 89%
